In ChEMBL document CHEMBL1147718, “Design, synthesis, antibacterial, and QSAR studies of myristic acid derivatives” (2006):
≈ marks a conversion by molar mass, not a printed value.

How the values were obtained:
Type in all cases: functional
Conditions in all cases: read-out: -Log MIC (converted)
[1] = system: Staphylococcus aureus; test: Antibacterial activity against Staphylococcus aureus
Summary of the method: (§1)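 Serial dilution MIC in double strength nutrient broth-IP against S. aureus, M. luteus and E. coli. Derivatives dissolved in DMSO as […] stock. Activity reported as −log MIC.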

[2] = system: Micrococcus luteus; test: Antibacterial activity against Micrococcus luteus; summary of the method: as §1
[3] = system: Escherichia coli; test: Antibacterial activity against Escherichia coli; summary of the method: as §1

SMILES	MIC [1] [µM]	MIC [2] [µM]	MIC [3] [µM]
CCCCCCCCCCCCCC(=O)N(CC)CC	2630 (≈ 746 µg/mL)	2140 (≈ 606 µg/mL)	2240 (≈ 635 µg/mL)
CCCCCCCCCCCCCC(=O)Nc1cccc([N+](=O)[O-])c1	2750 (≈ 960 µg/mL)	3470 (≈ 1210 µg/mL)	2750 (≈ 960 µg/mL)
CCCCCCCCCCCCCC(=O)Nc1ccccc1	1950 (≈ 592 µg/mL)	1950 (≈ 592 µg/mL)	3160 (≈ 960 µg/mL)
CCCCCCCCCCCCCC(=O)NCCCC	2140 (≈ 606 µg/mL)	2450 (≈ 696 µg/mL)	3550 (≈ 1010 µg/mL)
CCCCCCCCCCCCCC(=O)NCCC	2570 (≈ 693 µg/mL)	2570 (≈ 693 µg/mL)	3720 (≈ 1000 µg/mL)
CCCCCCCCCCCCCC(=O)OCCCC [BUTYL TETRADECANOATE]	2630 (≈ 748 µg/mL)	4370 (≈ 1240 µg/mL)	3550 (≈ 1010 µg/mL)
CCCCCCCCCCCCCC(=O)OCC [ETHYL TETRADECANOATE]	3890 (≈ 998 µg/mL)	2450 (≈ 629 µg/mL)	2450 (≈ 629 µg/mL)
CCCCCCCCCCCCCC(=O)OC(C)C [ISOPROPYL MYRISTATE]	2240 (≈ 605 µg/mL)	2240 (≈ 605 µg/mL)	3720 (≈ 1000 µg/mL)
CCCCCCCCCCCCCC(=O)OC [METHYL TETRADECANOATE]	4170 (≈ 1010 µg/mL)	5130 (≈ 1240 µg/mL)	4170 (≈ 1010 µg/mL)
CCCCCCCCCCCCCC(=O)O [MYRISTIC ACID]	3310 (≈ 756 µg/mL)	3310 (≈ 756 µg/mL)	5500 (≈ 1260 µg/mL)
CCCCCCCCCCCCCC(=O)OCCCCC [PENTYL TETRADECANOATE]	2000 (≈ 596 µg/mL)	2000 (≈ 596 µg/mL)	3020 (≈ 901 µg/mL)
CCCCCCCCCCCCCC(=O)OCCC [PROPYL TETRADECANOATE]	2340 (≈ 634 µg/mL)	2340 (≈ 634 µg/mL)	4570 (≈ 1240 µg/mL)
CCCCCCCCCCCCCC(N)=O [TETRADECANAMIDE]	2570 (≈ 584 µg/mL)	5130 (≈ 1170 µg/mL)	3090 (≈ 703 µg/mL)
CCCCCCCCCCCCCC(=O)NN [TETRADECANEHYDRAZIDE]	4170 (≈ 1010 µg/mL)	5130 (≈ 1240 µg/mL)	4170 (≈ 1010 µg/mL)

Stronger by MIC [1], values ahead:

MIC [1] [µM]	MIC [2] [µM]	MIC [3] [µM]	SMILES
1740 (≈ 494 µg/mL)	1740 (≈ 494 µg/mL)	3160 (≈ 900 µg/mL)	CCCCCCCCCCCCCC(=O)OCC(C)C [ISOBUTYL TETRADECANOATE]
1660 (≈ 495 µg/mL)	2000 (≈ 596 µg/mL)	3020 (≈ 901 µg/mL)	CCCCCCCCCCCCCC(=O)OCCC(C)C [ISOPENTYL TETRADECANOATE]
1580 (≈ 505 µg/mL)	1860 (≈ 593 µg/mL)	2510 (≈ 800 µg/mL)	CCCCCCCCCCCCCC(=O)OCc1ccccc1 [BENZYL TETRADECANOATE]
1580 (≈ 495 µg/mL)	1290 (≈ 403 µg/mL)	2570 (≈ 803 µg/mL)	CCCCCCCCCCCCCC(=O)OCCCCCC [HEXYL TETRADECANOATE]
1510 (≈ 505 µg/mL)	1780 (≈ 593 µg/mL)	2400 (≈ 800 µg/mL)	CCCCCCCCCCCCCC(=O)Nc1ccc(OC)cc1
1510 (≈ 505 µg/mL)	1780 (≈ 593 µg/mL)	2400 (≈ 800 µg/mL)	CCCCCCCCCCCCCC(=O)Nc1ccccc1OC
1480 (≈ 500 µg/mL)	1170 (≈ 397 µg/mL)	2690 (≈ 910 µg/mL)	CCCCCCCCCCCCCC(=O)Nc1cccc(Cl)c1
1480 (≈ 500 µg/mL)	1480 (≈ 500 µg/mL)	2690 (≈ 910 µg/mL)	CCCCCCCCCCCCCC(=O)Nc1ccc(Cl)cc1
1480 (≈ 500 µg/mL)	1780 (≈ 601 µg/mL)	2690 (≈ 910 µg/mL)	CCCCCCCCCCCCCC(=O)Nc1ccccc1Cl
1380 (≈ 481 µg/mL)	1740 (≈ 606 µg/mL)	2750 (≈ 960 µg/mL)	CCCCCCCCCCCCCC(=O)Nc1ccc([N+](=O)[O-])cc1
1380 (≈ 481 µg/mL)	1740 (≈ 606 µg/mL)	3470 (≈ 1210 µg/mL)	CCCCCCCCCCCCCC(=O)Nc1ccccc1[N+](=O)[O-]
1230 (≈ 402 µg/mL)	1510 (≈ 494 µg/mL)	2450 (≈ 802 µg/mL)	CCCCCCCCCCCCCC(=O)OCCCCCCC [HEPTYL TETRADECANOATE]
1170 (≈ 400 µg/mL)	1170 (≈ 400 µg/mL)	2340 (≈ 798 µg/mL)	CCCCCCCCCCCCCC(=O)OCCCCCCCC [OCTYL TETRADECANOATE]
468 (≈ 155 µg/mL)	468 (≈ 155 µg/mL)	468 (≈ 155 µg/mL)	O=C(O)c1cn(C2CC2)c2cc(N3CCNCC3)c(F)cc2c1=O [CIPROFLOXACIN]
